The nature of assay [1]: Hypoglycemic potency relative to MTP-1403. Format: functional. The procedure, abridged:
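ob/ob insulin-resistant hyperglycemic mice on lab chow with free water. Graded oral doses given to groups of 5 mice; glucose load 2 g/kg sc 30 min after dosing, orbital sinus bleed 30 min after the load. Blood glucose compared with a reference standard by parallel-line bioassay, giving potency relative to the standard.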

Assay [2] addresses T1, Beta-1 adrenergic receptor (Cavia porcellus, UniProt B0FL73).
A short description of assay [3]: Binding affinity against Alpha-1 adrenergic receptor of calf cerebral cortex homogenates using [3H]prazosin. Format: tissue-based, Bos taurus.
Assay [4] relates to Mus musculus. Kind of assay: Ability to lower blood glucose in insulin-resistant hyperglycemic ob/ob mice after 30 mg/kg p.o. administration. Particulars: route oral. The format is functional.
Assay [5] has as its target T2, Alpha-2A adrenergic receptor (Bos taurus, UniProt Q28838).
T2 sequence (Q28838 whole entry): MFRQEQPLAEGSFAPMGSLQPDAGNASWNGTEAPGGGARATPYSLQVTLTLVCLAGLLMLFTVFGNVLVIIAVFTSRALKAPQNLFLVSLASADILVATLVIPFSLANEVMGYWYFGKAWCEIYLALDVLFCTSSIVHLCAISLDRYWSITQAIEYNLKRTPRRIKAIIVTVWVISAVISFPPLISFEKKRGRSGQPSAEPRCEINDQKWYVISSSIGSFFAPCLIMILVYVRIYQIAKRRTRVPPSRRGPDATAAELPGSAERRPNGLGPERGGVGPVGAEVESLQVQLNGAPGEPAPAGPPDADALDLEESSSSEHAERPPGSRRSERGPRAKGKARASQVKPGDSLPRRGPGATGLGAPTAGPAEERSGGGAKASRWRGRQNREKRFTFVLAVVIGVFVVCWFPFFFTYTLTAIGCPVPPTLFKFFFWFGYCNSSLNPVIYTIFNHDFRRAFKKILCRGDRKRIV
Kind of assay: Binding affinity at Alpha-2 adrenergic receptor in calf cerebral cortex homogenates by [3H]clonidine displacement. Format: tissue-based.

Assay [6] has as its target Beta-2 adrenergic receptor (Cavia porcellus, UniProt Q8K4Z4).
Assay [7] concerns the target T3, Alpha-1A adrenergic receptor (Bos taurus) (UniProt P18130).
T3 sequence (whole entry): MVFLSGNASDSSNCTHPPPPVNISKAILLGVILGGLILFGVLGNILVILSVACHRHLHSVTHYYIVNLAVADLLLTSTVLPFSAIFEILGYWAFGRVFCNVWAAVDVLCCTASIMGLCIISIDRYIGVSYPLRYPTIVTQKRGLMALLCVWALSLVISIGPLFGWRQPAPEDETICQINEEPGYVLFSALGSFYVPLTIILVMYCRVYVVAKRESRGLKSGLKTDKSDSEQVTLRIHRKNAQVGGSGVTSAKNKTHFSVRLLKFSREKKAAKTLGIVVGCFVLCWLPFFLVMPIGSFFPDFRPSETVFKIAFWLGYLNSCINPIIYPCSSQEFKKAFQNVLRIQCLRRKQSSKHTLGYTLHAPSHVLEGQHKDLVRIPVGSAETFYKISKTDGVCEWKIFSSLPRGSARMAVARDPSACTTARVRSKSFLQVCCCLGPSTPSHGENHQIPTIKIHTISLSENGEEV
Kind of assay: Inhibition of binding of [3H]prazosin to Alpha-1 adrenergic receptor in calf cerebral cortex homogenates at 10000 nM. Format: tissue-based.

In assay [8] the target is T1, Beta-1 adrenergic receptor. As to the kind of experiment: Binding affinity against Beta-1 adrenergic receptor was measured using [125I]CYP as radioligand; NB= not bound.
Assay [9] concerns Mus musculus. Kind of assay: Compound was evaluated for its ability to lower blood glucose in insulin-resistant hyperglycemic ob/ob mice after peroral administration of 30 mg/kg single dose; NA= not active. The format is functional, organism-based. On the set-up: dose 30 mg/kg. Particulars: at 30 mg/kg.
In assay [10] the target is T4, Alpha-1A adrenergic receptor (Bos taurus, UniProt P18130).
T4 sequence (P18130 whole entry): T3 sequence (whole entry)
Kind of assay: Binding affinity against alpha-1 adrenergic receptor was determined in calf cerebral cortex homogenates using [3H]prazosin as radioligand. The format is tissue-based.

Molecules are shown by their SMILES. Calls of active or inactive are those of the source. The rule behind the calls is not given here. Some results are limits rather than exact numbers.

T1 sequence (B0FL73 whole entry): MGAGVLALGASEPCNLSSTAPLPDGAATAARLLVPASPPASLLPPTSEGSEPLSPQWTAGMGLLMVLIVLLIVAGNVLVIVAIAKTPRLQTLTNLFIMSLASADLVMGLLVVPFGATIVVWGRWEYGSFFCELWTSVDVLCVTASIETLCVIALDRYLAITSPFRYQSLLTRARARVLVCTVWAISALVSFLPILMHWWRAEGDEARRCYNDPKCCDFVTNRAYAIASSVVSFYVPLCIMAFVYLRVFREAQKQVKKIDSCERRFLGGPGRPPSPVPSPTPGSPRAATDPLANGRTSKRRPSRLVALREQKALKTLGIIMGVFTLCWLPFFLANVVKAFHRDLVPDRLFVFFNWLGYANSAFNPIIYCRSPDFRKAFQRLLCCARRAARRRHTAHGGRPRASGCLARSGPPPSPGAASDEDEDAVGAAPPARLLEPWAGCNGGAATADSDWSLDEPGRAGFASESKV
Sequence of Beta-2 adrenergic receptor (Q8K4Z4 whole entry): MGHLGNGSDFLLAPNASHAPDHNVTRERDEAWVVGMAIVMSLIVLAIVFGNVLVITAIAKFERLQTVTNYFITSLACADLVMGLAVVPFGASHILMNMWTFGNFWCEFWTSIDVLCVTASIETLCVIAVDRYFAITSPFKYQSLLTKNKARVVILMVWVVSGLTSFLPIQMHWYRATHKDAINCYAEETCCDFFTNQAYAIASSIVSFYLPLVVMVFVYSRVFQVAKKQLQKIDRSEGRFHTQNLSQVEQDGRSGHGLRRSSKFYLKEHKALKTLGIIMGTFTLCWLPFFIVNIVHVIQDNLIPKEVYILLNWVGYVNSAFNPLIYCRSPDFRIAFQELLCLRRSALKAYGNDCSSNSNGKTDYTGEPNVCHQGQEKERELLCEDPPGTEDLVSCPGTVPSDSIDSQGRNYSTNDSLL

What is called Ki is a measure of affinity in units of concentration, obtained from inhibition or displacement. High values mean weaker binding, low ones tighter binding. The molecule `Cc1cn2c(C)cnc2c(N2CCNCC2)n1.Cl` yielded a Relative potency in assay [1] of 6. Further, the Ki in [2] came to 150 nM; in assay [3], 300 nM; in assay [5] it was 620 nM; in [6] it was 250 nM. In the assay on Mus musculus [4], the “Blood glucose, percent of control” value is reported as 47%.
For orientation: inhibition means the share of the control response that was lost under treatment. Higher therefore signals strong suppression. For `CCc1cnc2c(N3CCNCC3)nccn12.Cl`, the inhibition in [7] worked out at 30%. In addition, the Relative potency in [1] came to 4. Further, the inhibition constant Ki in [2] was found to be 5000 nM; in assay [5], 530 nM; in assay [6], 3240 nM. For the same molecule, the “Blood glucose, percent of control” value in the assay on Mus musculus [4] was 54%.
Consider `Cc1cnc(N2CCNCC2)c2ncc(C)n12.Cl`, for which the Ki in assay [2] came to 400 nM; in assay [5], 340 nM. The “Blood glucose, percent of control” value with Mus musculus [4] came out at 72%.
For the molecule `Cc1cn2ccnc2c(N2CCNCC2)n1.Cl`, the inhibition constant Ki in [2] was 220 nM; in [3] it was 500 nM; in assay [5] it was 190 nM; in [6], 280 nM. Also, the “Blood glucose, percent of control” value in the assay on Mus musculus [4] came to 61%.
Molecule `CC(C)c1cnc2c(N3CCNCC3)nccn12.Cl` displayed a Relative potency in assay [1] of 3. Moreover, the Ki in assay [2] was determined as 2990 nM; in assay [3], 5430 nM; in [5], 370 nM; in [6] it was 2010 nM. The “Blood glucose, percent of control” value in the assay with Mus musculus [4] came to 60%.
Regarding `CN1CCN(c2ncc(Br)n3ccnc23)CC1`, the inhibition in assay [7] was determined as 22%. The Ki in assay [2] was 500 nM; in assay [5], 270 nM. For the same molecule, the “Blood glucose, percent of control” value with Mus musculus [4] stood at 100%.
In the case of `Cl.Clc1cnc2c(N3CCNCC3)nccn12`, the Ki in assay [3] came out at 2780 nM. In addition, the “Blood glucose, percent of control” value in the assay with Mus musculus [4] turned out to be 66%.
Molecule `CN1CCN(c2nccn3c(Br)cnc23)CC1` had an inhibition in [7] of 4%. Further, the values for the inhibitory constant (Ki) in [2] and in assay [5] were 6300 nM and 1350 nM, respectively. Besides, the “Blood glucose, percent of control” value in the assay on Mus musculus [4] was found to be 98%.
The molecule `C1=CN2CCN=C2C(N2CCNCC2)=N1.O=C(O)C/C=C\CC(=O)O` had an inhibition in [7] of 15%. The “Blood glucose, percent of control” value in the assay on Mus musculus [4] worked out at 71%. The molecule further had an inhibitory constant (Ki) in [5] of 870 nM.
`c1cn2ccnc2c(N2CCNCC2)n1`: the Relative potency in [1] is 76. The Ki in [2] was 400 nM; in assay [3], 3100 nM; in [6] it was 1700 nM.
For the molecule `Cc1cnc(N2CCNCC2)c2nccn12.Cl`, the Relative potency in assay [1] stood at 17. Also, the inhibition constant Ki in assay [2] is 360 nM; in assay [3], 2600 nM; in assay [5], 140 nM; in assay [6], 820 nM. Also, in the assay on Mus musculus [4], the “Blood glucose, percent of control” value came out at 52%.
`CN1CCN(c2nccn3ccnc23)CC1` yielded a Relative potency in assay [1] of 19. Further, the Ki result is “Not Active” in assay [8] and 1020 nM in assay [5]. Moreover, the “Blood glucose, percent of control” value in the assay with Mus musculus [4] is given as 62%.
As for `Cc1cnc(N2CCN(C)CC2)c2nccn12`, in [7], the inhibition came to 45%. Also, in assay [1], the Relative potency is 6. Further, the Ki in assay [2] amounted to 2800 nM; in [5], 81 nM. For the same molecule, in the assay with Mus musculus [4], the “Blood glucose, percent of control” value is 51%.
As to `CC1CN=C2C(N3CCNCC3)=NC=CN21.O=C(O)C/C=C\CC(=O)O` (stereo not given), in [7], the inhibition is 12%. The “Blood glucose, percent of control” value in the assay on Mus musculus [4] is listed as 88%. The molecule also yielded a Ki in assay [5] of 1600 nM.
On to `CCCc1cnc2c(N3CCNCC3)nccn12.Cl`, for which, in [1], the Relative potency was determined as 4. The Ki in assay [2] was determined as 7790 nM; in [3], 2650 nM; in [5] it was 480 nM; in assay [6] it was 1390 nM. The “Blood glucose, percent of control” value in the assay on Mus musculus [4] was 59%.
As to `Brc1cnc(N2CCNCC2)c2ncc(Br)n12`, in the assay on Mus musculus [9], the Control result is “inactive”. For the same molecule, the values for the Ki in assay [2] and in assay [5] were 630 nM and 11900 nM, respectively.
In turn, `Cc1cn2ccnc(N3CCNCC3)c2n1.Cl` gave a Relative potency in assay [1] of 32. Further, the Ki in assay [2] was determined as 310 nM; in [5], 51 nM. Further, the “Blood glucose, percent of control” value in the assay on Mus musculus [4] was determined as 28%.
In turn, `Cl.Cl.Clc1cn2ccnc2c(N2CCNCC2)n1` displayed a Ki in assay [10] of 250 nM. Also, the Relative potency in assay [1] is more than 5. For the same molecule, the “Blood glucose, percent of control” value in the assay with Mus musculus [4] was determined as 36%.
As for `Brc1cnc(N2CCNCC2)c2nccn12`, the Ki in assay [2] was determined as 170 nM; in assay [3], 1490 nM; in assay [5] it was 182 nM; in assay [6] it was 520 nM. Moreover, the “Blood glucose, percent of control” value in the assay on Mus musculus [4] is given as 87%.
Consider `Cl.FCCc1cnc2c(N3CCNCC3)nccn12`, for which the Relative potency in assay [1] worked out at 8. Besides, the “Blood glucose, percent of control” value in the assay on Mus musculus [4] is recorded as 56%.
The molecule `Cc1cnc2c(N3CCNCC3)nccn12.Cl` showed a Relative potency in assay [1] of 11. Besides, the inhibition constant (Ki) in assay [2] came to 2400 nM; in assay [3] it was 1800 nM; in [5] it was 240 nM; in [6], 2300 nM. In the assay with Mus musculus [4], the “Blood glucose, percent of control” value came to 32%.

The values above are taken from ChEMBL document CHEMBL1125319, “Synthesis and hypoglycemic activity of substituted 8-(1-piperazinyl)imidazo[1,2-a]pyrazines” (J Med Chem, 1992).
